Data taken from ChEMBL document CHEMBL1124588, “Synthesis and evaluation of N,N-di-n-propyltetrahydrobenz[f]indol-7-amine and related congeners as dopaminergic agonists” (J Med Chem, 1989).

Experiments:
[1] = molecular target: D(2) dopamine receptor (Rattus norvegicus) (UniProt P61169); conditions: Plasma
[2] = molecular target: D(2) dopamine receptor (Rattus norvegicus) (UniProt P61169); assay: Dopamine D2 agonistic activity (2 mg/kg) as percent change in prolactin level in reserpinized rats; type: functional, organism-based
Outline: (§1)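 Male Sprague-Dawley rats were given reserpine 15 mg/kg ip as an aqueous suspension 18 h before dosing. Compound in 10% ethanol was given ip; controls received saline. Rats were killed 1 h later and blood was allowed to clot. Serum prolactin was measured by NIAMD radioimmunoassay as ng NIAMD-prolactin-PR-1/mL and expressed as percent change versus control.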

[3] = molecular target: D(2) dopamine receptor (Rattus norvegicus) (UniProt P61169); assay: Dopamine D2 agonistic activity (2 mg/kg) as plasma prolactin level in reserpinized rats; type: functional, organism-based
Outline: as §1

Sequence of D(2) dopamine receptor (Rattus norvegicus) (P61169 whole entry): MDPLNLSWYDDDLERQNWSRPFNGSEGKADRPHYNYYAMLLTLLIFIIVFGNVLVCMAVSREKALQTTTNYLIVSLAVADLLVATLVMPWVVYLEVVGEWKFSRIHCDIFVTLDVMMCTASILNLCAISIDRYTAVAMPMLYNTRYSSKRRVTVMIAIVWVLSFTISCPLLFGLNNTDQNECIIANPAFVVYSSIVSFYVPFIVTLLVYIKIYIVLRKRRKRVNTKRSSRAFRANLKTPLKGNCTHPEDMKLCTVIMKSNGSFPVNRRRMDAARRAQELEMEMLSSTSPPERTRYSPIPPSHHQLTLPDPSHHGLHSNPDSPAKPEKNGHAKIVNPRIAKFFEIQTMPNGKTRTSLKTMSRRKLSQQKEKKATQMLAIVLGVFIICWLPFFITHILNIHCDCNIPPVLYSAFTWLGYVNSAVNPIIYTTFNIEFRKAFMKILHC

SMILES	PRL [1] [ng/mL]	Change [2] [%]	PRL [3] [ng/mL]
CCCN(CCC)C1CCc2ccc3[nH]ccc3c2C1 (configuration not stated)	3.8	–	–
CCCN(CCC)CCc1cccc(NC(C)=O)c1	–	-19	36.9
CCCN(CCC)CCc1cccc2[nH]ccc12	–	-69	5
CCCN(CCC)CCc1ccc2cc[nH]c2c1	–	0	51.2
CCCN(CCC)CCc1cccc(NC(=O)C(F)(F)F)c1	–	-21	36.8
CCCN(CCC)C1CCc2ccc(NS(C)(=O)=O)cc2C1 (configuration not stated)	–	-41	28.3
CCCN(CCC)C1CCc2cc3cc[nH]c3cc2C1 (configuration not stated)	–	-37	30.6
CCCN(CCC)C1CCc2ccc(NC(C)=O)cc2C1 (configuration not stated)	–	-19	38.9
CCCN(CCC)CCc1cccc(NS(C)(=O)=O)c1	–	-76	12.6
